# VIM-2 inhibitor – inhibitors of Pseudomonas aeruginosa VIM-2 metallo-beta-lactamase. inhibition, % at 5.6 µM. AID 1527. actives 0.89% (n = 290,000). purified VIM-2, nitrocefin hydrolysis, epi-absorbance fluorescence;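 active means inhibition above the mean of all tested compounds plus 3 SD, cutoff set per screening run, cut at about 7.5% in these data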;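 further: red hydrolysis product quenches plate fluorescence so inhibitors raise well fluorescence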
# MEKK2 mut-MEK5 – signal of MEK5 binding to mutant human MEKK2 PB1 domain. bead flow cytometry, Alexa488-MEK5 binding to MEKK2 mutant. percent response, % at 10 µM. actives 0.35% (n = 290,000). AID 1530; in the data active means percent response above about 24%, passing the limit was not always enough
# MEKK2 WT-MEK5 – raises or lowers MEK5 binding to wildtype human MEKK2 PB1 domain; Q9Y2U5; bead flow cytometry, Alexa488-MEK5 binding to MEKK2 WT; actives lie on both sides; binding response (% of control), % at 10 µM; actives 1.1% (n = 290,000); in the data active means binding response below about 67% or above about 130%
# IMP-1 inhibitor – blocks Pseudomonas aeruginosa IMP-1 metallo-beta-lactamase | purified IMP-1, nitrocefin hydrolysis, epi-absorbance fluorescence | inhibition, % at 5.6 µM | actives 0.45% (n = 290,000) | AID 1556;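 active means inhibition above the mean plus 3 SD of all compounds in the same screening run, cut at about 4.5% in these data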
#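 System: purified IMP-1 / Input: IMP-1 dispensed at 0.2 nM / Medium: 50 mM HEPES pH 7.1, 50 µM ZnSO4, 0.05% Brij 35 / Timing: 15 min enzyme–compound preincubation, then 25 min nitrocefin reaction, 25 °C / Technique: plate fluorescence quenching by hydrolysis product, ex 480/em 530 nm / Repeats: singlicate testing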
# MEKK3 PB1 HTS – MEKK3-MEK5 PB1 interaction, increase or decrease; AID 1529; bead-based flow cytometry, Alexa488-MEK5 binding to MEKK3; actives lie on both sides; 0 = blocked by unlabeled MEK5, 100 = vehicle; binding response (% of control), % at 10 µM; Q99759; actives 1.4% (n = 290,000);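 active means binding response more than 3 SD above or below the average of its plate-row segment, actives on both sides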;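 further: Alexa488 bead fluorescence after subtracting the streptavidin-only scavenger bead signal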
# Hits are given with their value; – = inactive; · = no result shown; [ ] = dose if it differs, or a comment. Sampled rows, rich in hits. Any-hit rate of the full collection: about 3.4%.
SMILES,VIM-2 inhibitor,MEKK2 mut-MEK5,MEKK2 WT-MEK5,IMP-1 inhibitor,MEKK3 PB1 HTS
CCC(=O)Nc1nnc(S(=O)(=O)N(C)Cc2ccco2)s1,–,–,–,–,–
CCOC(=O)C1CCN(c2ncnc3c2[nH]c2cccc(OC)c23)CC1,8.4,–,–,–,–
COc1ccc(CN2C(=O)CN=C2Nc2cc(C)ccc2C)cc1,–,–,–,–,–
O=C(NCc1ccco1)c1cc2nc(-c3cccs3)cc(C(F)(F)F)n2n1,8.6,–,–,–,–
COc1ccc(OC)c(-c2c3cc(O)c(=O)cc-3oc3cc(O)c(O)cc23)c1,–,–,–,4.7,–
COc1ccc2cc([C@H](C)C(=O)N(C)Cc3ccccc3N3CCCC3)ccc2c1,7.8,–,–,–,–
CCCc1cc(C(=O)NCCc2ccc(OC)c(OC)c2)no1,–,–,–,–,–
CCOC(=O)N1CCN(C(=O)c2ccc3c(c2)N(C)C(=O)/C(=C\c2ccc(OCC)c(OC)c2)S3)CC1,–,–,–,–,–
Cc1ccccc1N1CC(C(=O)NC2CCCC2)CC1=O (stereo not drawn),–,–,–,–,–
CC(C)(C)NC(=O)Nc1ccc(Cn2cc(C(F)(F)F)ccc2=O)cc1,–,–,–,–,–
Cc1ccc(Cl)c2c1=NC(=O)C=2c1[nH]c(=S)[nH]c1O,–,·,·,6.4,·
COc1ccc(CSc2ncn[nH]2)cc1[N+](=O)[O-],–,–,–,–,–
CCn1c(=N)c(C(N)=O)cc2c(=O)n3cccc(C)c3nc21,7.9,·,·,–,·
Cc1cc(C)n2cc(CSc3nnc(SCc4cn5c(C)cc(C)nc5n4)s3)nc2n1,–,–,–,–,–
CN1CCN(CCCNC(=O)c2ccc3c(Cl)c4c(nc3c2)CCCC4)CC1,9.4,–,–,–,–
CC1CN(CC(=O)Nc2ccc(Br)cn2)CC(C)O1 (stereo not drawn),–,–,–,–,–
O=C(CCNS(=O)(=O)c1ccc(Br)cc1)Nc1cccc(F)c1,–,–,–,–,–
Cc1cccc(C(=O)N2CCc3cc(-c4csc(NC(=O)CN5CCCC5)n4)ccc32)c1,–,25,–,–,–
COc1ccccc1NC(=O)NCc1ccc(C)n1C,11,–,–,–,–
CCOC(=O)C1=C(C)Nc2sc(C(=O)c3ccc(OC)cc3)c(N)c2C1c1ccc(C(=O)OC)cc1 (stereo not drawn),11,–,–,–,–
Cc1cc(NC(=O)CN2CCN(Cc3ccccc3)CC2)nc2c1c(=O)oc1ccccc12,8.3,–,–,–,–
O=C(OC1CCCCC1=O)c1ccc(S(=O)(=O)Nc2ccccc2)cc1 (stereo not drawn),–,–,–,–,–
N=c1c(S(=O)(=O)c2ccccc2)cc2c(=O)n3ccccc3nc2n1CCCN1CCOCC1,9.2,–,–,–,–
Cc1ccc(NC(=O)c2cc(-n3cnnc3)ccc2Cl)cc1,–,–,–,–,–
Cc1ccc(N2C=Nc3ccc(C)c4nc(C)cc2c34)cc1,11,–,–,–,–
SMILES,VIM-2 inhibitor,MEKK2 mut-MEK5,MEKK2 WT-MEK5,IMP-1 inhibitor,MEKK3 PB1 HTS
CCOC(=O)c1c(-c2ccccc2)csc1/N=C/C1C(=O)CCCC1=O,–,70,–,–,–
Nc1nonc1C(=O)NCCNCc1cc(Br)ccc1OCc1ccc(F)cc1,–,–,–,–,–
Cc1c(NC(=O)c2ccccc2N)cccc1C(=O)O,–,–,–,–,–
O=C(C[n+]1cccc2ccccc21)c1ccccc1,–,–,–,–,–
CN1C(=O)CSc2ccc(NC(=O)N3CCC(N4CCCCC4)CC3)cc21,–,–,-1.0,–,–
O=C(NC(NC(=S)Nc1ccccc1O)C(Cl)(Cl)Cl)c1ccco1 (stereo not drawn),–,–,–,–,–
CN1C(=O)N(C)c2ccc(Br)c3cccc1c23,11,–,–,–,–
Oc1c(Br)cc(Br)cc1CNc1cnc2ccccc2c1,–,–,–,14,–
COc1cccc(C2c3c(oc4ccc(F)cc4c3=O)C(=O)N2CCN2CCOCC2)c1OC (stereo not drawn),8.1,–,–,–,–
CC1=Nc2ccc(C)c3nc(C)cc(c23)N1c1ccc(C)cc1,–,–,–,–,–
COc1cc(Nc2c3c(nc4ccccc24)CCCC3)cc(OC)c1OC,–,–,–,–,–
